Many of the other results were omitted from the sample, so hits are more common in it than they were.
ABCG2 inh = human ABCG2 inhibition, ABCB1 as counter-screen; Q9UNQ0; IgMXP3 cells, JC-1 efflux, flow cytometry; inhibition, % at 6.6 µM; hit rate 0.1% among 190,000;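 active means inhibition above 80%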
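material = IgMXP3 (ABCG2) plus far-red-tagged CCRF-Adr (ABCB1) cells | amount = 3 million cells/mL, equal mix of both lines | also added = JC-1 transporter substrate | dosing = one concentration, 6.6 µM final | schedule = 10 min at 25 °C | measured by = flow cytometric JC-1 green MFI at 530 nm | read-out basis = percent efflux inhibition, scaled nicardipine 100% to DMSO 0%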
ABCB1 block = inhibitors of human ABCB1 transporter, ABCG2 counter-screen; P08183; CCRF-Adr cells, JC-1 efflux, flow cytometry; inhibition, % at 6.6 µM; hit rate 0.067% among 190,000; AID 1326; in the data active means inhibition above about 40%;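 further: higher value means more JC-1 retained so stronger ABCB1 efflux block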
PKD1 kinase inh = blocks activity of human protein kinase D1. PKD1 kinase fluorescence polarization assay. inhibition, % (concentration not given with the values). Q15139. hit rate 0.056% among 200,000
Lmaj promast = reduces viability of Leishmania major promastigotes | hit rate 9% among 200,000 | AID 1063 | resazurin fluorescence viability | inhibition, % at 10 µM;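 further: promastigotes grown with compound for 44 hours at 28 °C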
GSH fluor = GSH bead compound fluorescence profile | GSH beads flow cytometry, compound fluorescence 488/530 nm; hits give high values | fluorescence (KMESF) at 10 µM | hit rate 0.25% among 190,000; in the data active means fluorescence above about 89;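 further: glutathione beads carrying GST-tagged Bcl family fusion proteins plus one bare bead set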
Avidin fluor = compound fluoresces at 488/530 nm on avidin beads; AID 1775; hit rate 0.38% among 220,000; compound fluorescence 488/530 nm, flow cytometry; hits give high values; fluorescence (KMESF) at 10 µM; in the data active means fluorescence above about 47
Each line names hits and unclear results; the compound was inactive in the other large screens; ! = not active in a repeat. Unless noted, no stated cut-off is given here; in the data, active means inhibition above about 50%; inactive means the rest.

CCc1ccc(NC(=O)N(Cc2ccco2)C(C)c2cccs2)cc1 (centres undefined)	Lmaj promast 70
COC(=O)c1ccc(CN2CCC(CO)(Cc3cccc(OC)c3)CC2)cc1	Lmaj promast 83
COc1ccc(NC(=S)N2CCN(C/C=C/c3ccccc3)CC2)cc1OC	Lmaj promast 74
COc1cccc(/C=N/Nc2nc3ccccc3n3cnnc23)c1O	Lmaj promast 75.7
COc1ccc(-c2nc(NC(=O)c3ccc(OCC(=O)N4CCOCC4)c(OC)c3)sc2C)cc1	Lmaj promast 61
O=[N+]([O-])c1cc(CN2CCCC2)c2cccnc2c1O	none
C=CCN(CC=C)CCOc1ccc2ccccc2c1	none
Cc1ccc(C(OCCN(C)C)c2cccc(C(F)(F)F)c2)cc1 (centres undefined)	none
Cc1ccccc1NC(=S)NCc1ccccc1	Lmaj promast 59.4
CC/C(C)=N/Nc1cccc([N+](=O)[O-])c1	Lmaj promast 96
COC(=O)C(NC(=O)c1ccccc1C)(Nc1ncc(S(=O)(=O)c2ccc([N+](=O)[O-])cc2)s1)C(F)(F)F (centres undefined)	none
CCN1CCCC1CNCc1cc(OC)c(OC)c(OC)c1 (centres undefined)	none
Cc1ccc(-c2cc(C(=O)NCc3cccnc3)no2)cc1	none
NCCCCCc1nnc(SCc2ccc(Cl)cc2Cl)o1	Lmaj promast 100.3
CN(C(=O)COC(=O)c1ccc(-c2ccc(O)cc2)cc1)C1CCS(=O)(=O)C1 (centres undefined)	none (no result: ABCG2 inh, ABCB1 block, PKD1 kinase inh, Lmaj promast, GSH fluor)
COc1ccc(NC(=O)N(C2CCCCC2)C(C)c2cccnc2)c(OC)c1 (centres undefined)	Lmaj promast 82
COc1cc(OC)c(-c2c3cc(O)c(=O)cc-3oc3cc(O)c(O)cc23)cc1OC	GSH fluor 283
COC(=O)c1ccc(NC(=O)CCOc2ccccc2)cc1	none
Cc1cc(C)nc(NS(=O)(=O)c2ccc(N/C=C/C(=O)c3ccc(Cl)cc3)cc2)n1	Lmaj promast 58
COc1cccc(CNn2c(-c3cccc(C)c3)nc3ccccc3c2=O)c1O	Lmaj promast 54
COC(=O)C1=C(C)N(c2ccccc2)C(=S)NC1c1ccccc1C(F)(F)F (centres undefined)	Lmaj promast 69.8
Cc1ccc(OCC(=O)c2ccc(Cl)s2)c([N+](=O)[O-])n1	none
CCOC(=O)c1sc(N)c(C#N)c1COC(=O)CNC(=O)c1ccccc1	none
O=C(CC1C(=O)N(c2ccc(Cl)cc2)C(=S)N1CCc1ccncc1)Nc1ccc(F)cc1 (centres undefined)	none
CCOC(=O)c1cc2c(ccn2C)n1CC(=O)N(Cc1ccccc1)c1ccc(F)cc1	Lmaj promast 98 (no result: ABCB1 block)
CN(Cc1ccc(Cl)s1)C(=O)CCl	Lmaj promast 84.3
CC1CCC2(CC1)NC(=O)N(CC(=O)c1cn(CCC#N)c3ccccc13)C2=O (centres undefined)	none (no result: ABCG2 inh, ABCB1 block, PKD1 kinase inh, Lmaj promast, GSH fluor)
Cc1nc2c(C(=O)NCc3ccc(F)cc3)c[nH]n2c(=O)c1Cl	none
CC1CN(C(=O)/C(C#N)=C2\N=C(NC(=O)c3ccc(F)cc3)c3ccccc32)CC(C)O1 (centres undefined)	none (no result: ABCG2 inh, ABCB1 block, PKD1 kinase inh, Lmaj promast, GSH fluor)
Cc1ccc(C)c2[nH]c(=O)c(C(c3nnnn3C(C)(C)C)N3CC=C(c4ccc(F)cc4)CC3)cc12 (centres undefined)	Lmaj promast 96.6
O=C(Nc1ccc(Cl)cc1)c1ccc(Br)cc1F	none
Cc1ccc(NC(=O)COC(=O)C2CC2(Cl)Cl)cc1C (centres undefined)	none
O=C(Nc1nccs1)c1ccc(-c2cccc([N+](=O)[O-])c2)o1	none
N#C/C(=C\c1ccc(N2CCCCC2)o1)C(N)=O	none
Cc1ccc2[nH]c3c(N4CCN(Cc5ccccc5)CC4)ncnc3c2c1	Lmaj promast 56.9
Cc1ccc(NC(=O)C2C3/C=C\CCCCC32)cc1C (centres undefined)	none
Cc1ccc(NC(=S)NC2CCN(Cc3ccccc3)CC2)c(C)c1	Lmaj promast 91.2
COc1cc(CN2CCC(C(=O)N3CCC(C)CC3)CC2)cc(Br)c1O	Lmaj promast 82
Cn1nc(-c2ccc(NCCO)c([N+](=O)[O-])c2)c2ccccc2c1=O	none
CCOCCCN1CN(S(=O)(=O)c2ccc(Cl)cc2)c2nc3ccccc3nc21	none
CN(Cc1ccccc1)C(=O)CN(c1ccc(F)cc1)S(=O)(=O)c1ccc2c(c1)OCCO2	Lmaj promast 95.2
COc1ccc(CCCC(=O)NCc2ccccc2)cc1C	none
O=C(Nc1ccccc1N1CCOCC1)c1cc(Br)c(Br)s1	none

High-throughput results deposited in PubChem by several laboratories.
